In assay [1] the target is T1, Histone deacetylase (Homo sapiens) (UniProt Q13547+O15379+Q9UBN7+Q92769+Q9UQL6+Q8WUI4+Q9BY41+Q96DB2+P56524+Q9UKV0+Q969S8). The settings on record: HeLa, at 1 µM.
Assay [2] has as its target Histone deacetylase. Kind of assay: Inhibition of HDAC in human HeLa cells by fluorescent activity assay. In kind it is cell-based.
The target of assay [3] is T1, Histone deacetylase (Homo sapiens). The settings on record: HeLa, at 10 µM.
Assay [4] has the same target. Particulars: HeLa, at 0.1 µM.
Assay [5] deals with HCT-116. Put plainly: Antiproliferative activity against human HCT116 cells after 5 days by Alamar blue assay. The class given is functional, cell-based. Particulars: HCT-116, 120 h. For orientation: Alamar Blue is a resazurin reagent that responds to reducing activity.
Assay [6] addresses T1, Histone deacetylase (Homo sapiens). Put plainly: Inhibition of HDAC in human HeLa cells at 50 uM by fluorescent activity assay. The class given is cell-based. The essentials:
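HDAC activity was measured with a commercial fluorescent kit using Fluor de Lys substrate plus developer. Compounds were dissolved in DMSO and stored at -80 °C. Fluorophore release was read at excitation 335 nm and emission 460 nm. All experiments were run in triplicate.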

pIC50: −log10 of the molar value. A value given as a limit tells only on which side of the number the result lay.

As to `O=C(CCCC1CCN(C(=O)Nc2ccccc2)CC1)NO`, the inhibition amounted to 81% in assay [1], 86% in assay [3] and 53% in assay [4]. In assay [2], the half-maximal inhibitory concentration (IC50) is 0.1 µM. The compound further had a pIC50 in assay [5] of 6.15.
With `O=C(CCCCCC1CCN(C(=O)Nc2ccccc2)CC1)NO`, the values for the inhibition in assay [1] and in assay [4] were 54% and 16%, respectively.
As to `O=C(CCCCN1CCN(C(=O)c2ccccc2)CC1)NO`, the inhibition in assay [1] came to 9%; in assay [4], 3%.
Turning to `O=C(NO)C1CCN(S(=O)(=O)Cc2ccccc2)CC1`, the results for the inhibition in assay [6] and in assay [3] were 33% and 1%, respectively.
`O=C(CCC1CCN(C(=O)Cc2ccccc2)CC1)NO`: the inhibition was 24% in assay [1] and 2% in assay [4].
Consider `O=C(CCCN1CCN(C(=O)c2ccccc2)CC1)NO`, for which the results for the inhibition in assay [6] and in assay [3] were 30% and 13%, respectively.
With `O=C(CCCCC1CCN(C(=O)NCc2ccccc2)CC1)NO`, the results for the inhibition in assay [1] and in assay [4] were 49% and 18%, respectively.
Regarding `O=C(CCN1CCN(C(=O)c2ccccc2)CC1)NO`, the inhibition in assay [1] and in assay [4] was 3% each time.
Consider `O=C(NO)C1CCN(S(=O)(=O)c2ccccc2)CC1`, for which the figures for the inhibition in assay [6] and in assay [3] were 50% and 29%, respectively.
The corresponding values for `O=C(CC1CCN(S(=O)(=O)Cc2ccccc2)CC1)NO` are 22% and 21%.
For `O=C(CC1CCN(C(=O)Cc2ccccc2)CC1)NO` the same measures were 61% and 39%.
Consider `O=C(CCC1CCN(S(=O)(=O)Cc2ccccc2)CC1)NO`, for which the inhibition in assay [1] was found to be 33%; in assay [4], 8%.
Turning to `O=C(CCCC1CCN(C(=O)NCc2ccccc2)CC1)NO`, the values for the inhibition in assay [1], in assay [3] and in assay [4] were 69%, 86% and 59%, respectively. Also, the IC50 in assay [2] is 0.09 µM. The pIC50 in assay [5] was 6.52.
As to `O=C(NO)C1CCN(C(=O)Cc2ccccc2)CC1`, the inhibition turned out to be 65% in assay [6] and 33% in assay [3].
Take `O=C(CCC1CCN(S(=O)(=O)c2ccccc2)CC1)NO`: the inhibition in assay [1] was 33%; in assay [4], 9%.
As to `O=C(CN1CCN(C(=O)Cc2ccccc2)CC1)NO`, the values for the inhibition in assay [6] and in assay [3] were 19% and 6%, respectively.
In the case of `O=C(CCCN1CCN(S(=O)(=O)Cc2ccccc2)CC1)NO`, the figures for the inhibition in assay [6] and in assay [3] were 19% and less than 10%, respectively.
For `O=C(CCN1CCN(C(=O)Cc2ccccc2)CC1)NO` the same measures were 2% and 0%.
Consider `O=C(CCN1CCN(S(=O)(=O)c2ccccc2)CC1)NO`, for which the values for the inhibition in assay [6] and in assay [3] were 44% and 14%, respectively.
Consider `O=C(CCCCC1CCN(C(=O)c2ccccc2)CC1)NO`, for which the inhibition in assay [1] turned out to be 44%; in assay [4], 12%.
Take `O=C(CCCCC1CCN(C(=O)Nc2ccccc2)CC1)NO`: the inhibition amounted to 63% in assay [1] and 23% in assay [4].
The corresponding values for `O=C(CCCCN1CCN(S(=O)(=O)c2ccccc2)CC1)NO` are 12% and 9%.
With `O=C(CC1CCN(C(=O)c2ccccc2)CC1)NO`, the inhibition in assay [6] was determined as 41%; in assay [3], 7%.
For `O=C(NO)C1CCN(C(=O)c2ccccc2)CC1` the same measures were 16% and 0%.
Consider `O=C(CCCC1CCN(S(=O)(=O)Cc2ccccc2)CC1)NO`, for which the inhibition amounted to 77% in assay [6] and 12% in assay [4]. The same compound came in with an IC50 in assay [2] of 0.84 µM. The same compound had a pIC50 in assay [5] of 5.49.
As for `O=C(CCCC1CCN(C(=O)Cc2ccccc2)CC1)NO`, the inhibition stood at 72% in assay [1], 85% in assay [6], 80% in assay [3] and 36% in assay [4]. This compound also registered an IC50 in assay [2] of 0.26 µM. The pIC50 in assay [5] is 5.29.
Take `O=C(CCCCC1CCN(C(=O)Cc2ccccc2)CC1)NO`: the inhibition in assay [1] was found to be 54%; in assay [4], 11%.
On to `O=C(CCCC1CCN(S(=O)(=O)c2ccccc2)CC1)NO`, for which the IC50 in assay [2] stood at 0.54 µM. Further, the pIC50 in assay [5] was 5.57.
With `O=C(CCCN1CCN(C(=O)Cc2ccccc2)CC1)NO`, the results for the inhibition in assay [6] and in assay [3] were 52% and 28%, respectively.
As to `O=C(CCCCN1CCN(C(=O)Cc2ccccc2)CC1)NO`, the inhibition was determined as 40% in assay [1] and 19% in assay [4].
In the case of `O=C(CCN1CCN(S(=O)(=O)Cc2ccccc2)CC1)NO`, the inhibition was 38% in assay [6] and 1% in assay [3].
Regarding `O=C(CCCCC1CCN(S(=O)(=O)c2ccccc2)CC1)NO`, the inhibition in assay [1] was 45%; in assay [4] it was 13%.
On to `O=C(CCC1CCN(C(=O)c2ccccc2)CC1)NO`, for which the figures for the inhibition in assay [1] and in assay [4] were 30% and 11%, respectively.
For the compound `O=C(CN1CCN(S(=O)(=O)c2ccccc2)CC1)NO`, the inhibition in assay [6] was determined as 10%; in assay [3], 3%.
For `O=C(CCCN1CCN(S(=O)(=O)c2ccccc2)CC1)NO` the same measures were 50% and 30%.
For `O=C(CN1CCN(S(=O)(=O)Cc2ccccc2)CC1)NO` the same measures were 51% and 16%.
As for `O=C(CCCC1CCN(C(=O)c2ccccc2)CC1)NO`, the inhibition was 77% in assay [6], 69% in assay [3] and 11% in assay [4]. The compound also registered an IC50 in assay [2] of 1.39 µM. In addition, the pIC50 in assay [5] is 4.76.
Take `O=C(CCCCN1CCN(S(=O)(=O)Cc2ccccc2)CC1)NO`: the figures for the inhibition in assay [1] and in assay [4] were 9% and 4%, respectively.
Take `O=C(CC1CCN(S(=O)(=O)c2ccccc2)CC1)NO`: the inhibition amounted to 68% in assay [6] and 41% in assay [3].
Regarding `O=C(CCCCCC1CCN(C(=O)NCc2ccccc2)CC1)NO`, the inhibition in assay [1] turned out to be 62%; in assay [4], 20%.

One may read the inhibition as the drop in the measured response relative to a control, in per cent. One may read the IC50 as the concentration that inhibits the measured activity by half. Lower therefore signals inhibition by little substance. Broadly, the pIC50 is the negative decadic logarithm of the IC50, by convention in mol/L. A higher pIC50 goes with a low IC50.

These data come from ChEMBL document CHEMBL1759961, “Alkyl piperidine and piperazine hydroxamic acids as HDAC inhibitors” (Bioorg Med Chem Lett, 2011).
